The record followed here is ChEMBL document CHEMBL4513216, “Probing the Open Global Health Chemical Diversity Library for Multistage-Active Starting Points for Next-Generation Antimalarials” (ACS Infect Dis, 2020).

The data set in a line: Toxicity liver stage against HepG2, at 10uM. Type of data set: cell-based. More on the design: test concentration 10 uM, cell line HepG2-A16-CD81EGFP. The following applies: human, HepG2-A16-CD81EGFP cells; read-out: INHIBITION
In a few lines: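 Uninfected HepG2-A16-CD81EGFP cells, 3 × 10^3 per well, 1536-well, plated on prespotted compound at 10 μM final, parasite-free screening media added to match infected plates; puromycin 10 μM positive, DMSO 0.5% negative; run in parallel with 48 h PbLuc assay at 37 °C, 5% CO2; viability by CellTiter-Glo luminescence, normalized to controls.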
As for `COCC(=O)NC[C@H]1OC[C@@H](NC2CCC(F)(F)CC2)[C@@H]1O`, the cytotoxicity at 10 µM was -3.32%.

With `Cn1cc(CNC[C@H]2Cn3ccnc3CO2)c2ccccc21`, the cytotoxicity at 10 µM was -1.91%.

As to `CCC1CN(CC(=O)NCCN(CC)CC)c2ccccc2S1` (stereo not drawn), the cytotoxicity at 10 µM was -1.23%.

For the compound `Cc1nc(N2CCCC2)nc(C)c1NS(C)(=O)=O`, the cytotoxicity at 10 µM came out at 1.61%.

With `O=C(Cn1nc(Br)nc1Br)N1CCCCC1`, the cytotoxicity at 10 µM was -4.38%.

Consider `CN(C)C(CNS(=O)(=O)c1ccc(F)cc1F)c1cccn1C` (stereo not drawn), for which the cytotoxicity at 10 µM was -13.9%.

Turning to `COCC1c2c(cnn2C)CCN1Cc1ccoc1` (stereo not drawn), the cytotoxicity at 10 µM was -10.8%.

Regarding `O=C(Cn1nc(C(F)(F)F)c(Br)c1C1CC1)N1CCOCC1`, the cytotoxicity at 10 µM was -0.614%.

`O=C(O)CCC(=O)Nc1nn(Cc2ccccc2Cl)cc1Cl`: the cytotoxicity at 10 µM amounted to 7%.

With `Cc1nn(C)c2cn(C(C)C(=O)NCc3ccc(F)cc3)nc12` (stereo not drawn), the cytotoxicity at 10 µM amounted to 9.46%.

As for `COc1ccc(-c2cc(C3(O)CCN(C)CC3)on2)cc1`, the cytotoxicity at 10 µM amounted to 3.89%.

Turning to `COCCNC(=O)c1nnn(Cc2ccccc2)c1OC`, the cytotoxicity at 10 µM was determined as 11.6%.

In the case of `Cc1nn(C)cc1NC(=O)CN1CCN(C2CCCC2)C(=O)C1`, the cytotoxicity at 10 µM turned out to be 6.89%.

As to `CN1CCOC(C)(C(=O)Nc2nccs2)C1` (stereo not drawn), the cytotoxicity at 10 µM came out at 4.92%.

Turning to `CCCn1nccc1-c1cnc(CC2CCN(C(C)=O)C2)cn1` (stereo not drawn), the cytotoxicity at 10 µM is -6.88%.

In the case of `COc1ccc2c(c1)NC(C1CCNCC1)NS2(=O)=O` (stereo not drawn), the cytotoxicity at 10 µM is -2.86%.

For the compound `Cc1nnsc1C(=O)N1CCCCC1c1cc2nc(C)c(C)c(O)n2n1` (stereo not drawn), the cytotoxicity at 10 µM is -5.93%.

For `CN(C)C(=O)CN1CCCCC1c1nc(N)ncc1-c1ccccc1` (stereo not drawn), the cytotoxicity at 10 µM was found to be 4.19%.

In the case of `CCn1cc(CN2CC3CCCN3C[C@H]2C)c(C)n1` (stereo partly drawn), the cytotoxicity at 10 µM was found to be 0.951%.

For the compound `O=C(CC(SC1CCCCC1)C(=O)O)c1ccc(Br)cc1` (stereo not drawn), the cytotoxicity at 10 µM stood at 3.43%.

In the case of `O=S(=O)(c1cc(F)ccc1F)N1CCCC1c1ccncc1` (stereo not drawn), the cytotoxicity at 10 µM is 14.3%.

As to `Cc1cc(C(=O)N(C)C2CCS(=O)(=O)C2)c2ccc(F)cc2n1` (stereo not drawn), the cytotoxicity at 10 µM is -9.59%.

Turning to `COc1ccc(CN(C)Cn2cc(C)n(-c3cc(C)on3)c2=O)cc1`, the cytotoxicity at 10 µM was 3.36%.

On to `O=S(=O)(c1cncc(F)c1)N1CCC2(CCCCC2)C1`, for which the cytotoxicity at 10 µM is -4.61%.

In the case of `CCc1nnc2n1CCN(C(C(=O)N(CC)CC)c1ccccc1)C2` (stereo not drawn), the cytotoxicity at 10 µM is -0.77%.

Turning to `CC(C)(C)c1n[nH]c(C2CN(CC3CCC3)CCO2)n1` (stereo not drawn), the cytotoxicity at 10 µM amounted to 9.15%.

For the compound `Cc1ccc(C)c(Oc2ccc(CNC(=O)C3CCC(=O)N3)cn2)c1` (stereo not drawn), the cytotoxicity at 10 µM was 5.98%.

For `O=C(NCC1CCCN1CCc1ccccc1)NCC1(O)CCC1` (stereo not drawn), the cytotoxicity at 10 µM was -3.06%.

For the compound `CCCn1nc(C(=O)NCCc2nnc3n2CCC3)ccc1=O`, the cytotoxicity at 10 µM came to 3.38%.

Consider `COC(=O)c1ccc(N(C(=O)c2cc(Cl)ccn2)C(C)C)c(C)c1`, for which the cytotoxicity at 10 µM worked out at 7.51%.

As for `COc1cc(C#N)ccc1OCC(=O)NS(=O)(=O)c1cccnc1`, the cytotoxicity at 10 µM amounted to 5.41%.

Turning to `Cc1ccc(NC(C(N)=O)c2ccc(F)cc2)cc1` (stereo not drawn), the cytotoxicity at 10 µM is 9.19%.

Consider `O=C(Cc1ccc(F)cc1)NCCNS(=O)(=O)c1ccc(F)c(F)c1`, for which the cytotoxicity at 10 µM was -6.7%.

On to `CC(C)CCC(=O)NCC(=O)N1CCCCCC1c1ccco1` (stereo not drawn), for which the cytotoxicity at 10 µM was 7.47%.

Consider `C[S+]([O-])c1nncn1CC(=O)c1ccc(Br)cc1` (stereo not drawn), for which the cytotoxicity at 10 µM was determined as 0%.

For `Cc1cccc(C)c1OCC(O)CNCc1c(C)nn(C)c1N(C)C` (stereo not drawn), the cytotoxicity at 10 µM was -1.47%.

As for `CS(=O)(=O)N1CCc2c(cccc2NC(=O)Nc2ccccn2)C1`, the cytotoxicity at 10 µM is -6%.

In the case of `CCN(Cc1ccoc1)C(=O)NC1CCN(CC2CC2)C1` (stereo not drawn), the cytotoxicity at 10 µM is -0.525%.

`CCN(Cc1ccc(Cl)c(Cl)c1)C(=O)CCn1cncn1`: the cytotoxicity at 10 µM stood at 9.87%.

On to `Cc1ccc(CNCc2cccc(NC(=O)CCN3CCOCC3)c2)s1`, for which the cytotoxicity at 10 µM was -1.91%.

On to `O=S(=O)(c1ccccc1)N1CCC[C@]2(C[C@H](OCC3CC3)CO2)C1`, for which the cytotoxicity at 10 µM was -75.9%.

As to `CC(C)c1nc(CN(C)C(=O)CCc2ccc3c(c2)OCO3)cs1`, the cytotoxicity at 10 µM is -15.8%.

Consider `Cc1cc(C)n(CCCC(=O)N2CC[C@H]3NCCC[C@]3(CO)C2)n1`, for which the cytotoxicity at 10 µM is -0.862%.

In the case of `COCCC(=O)N1C[C@H](C(C)C)[C@@H](N(C)C)C1`, the cytotoxicity at 10 µM came to 5.75%.

With `COc1ccccc1OC1CCN(C(=O)c2cccc(O)c2C)CC1`, the cytotoxicity at 10 µM worked out at 12.5%.

For `CCS(=O)(=O)N1CCC(c2nccn2Cc2ccccn2)CC1`, the cytotoxicity at 10 µM is 6.27%.

`CCc1c(C)sc2ncnc(N3CC[C@@H](N4CCOCC4)[C@H](O)C3)c12`: the cytotoxicity at 10 µM was -4.24%.

As for `COCCN(C)C(C(=O)O)c1ccc(C)c(C)c1` (stereo not drawn), the cytotoxicity at 10 µM is -9.47%.

As for `Cc1cc(C(F)(F)F)nc(CNc2nc(C)nc3c2cnn3C)n1`, the cytotoxicity at 10 µM is -2.24%.

In the case of `Cc1noc(C)c1CN1CCn2nc(CCC(=O)N3CCCC3)cc2C1`, the cytotoxicity at 10 µM is -4.52%.

For `CNCCNc1nccc(-c2cn(C)nc2C)n1`, the cytotoxicity at 10 µM was found to be 2.35%.

`Cc1nc(C)n(CCCNc2ncnc3onc(C)c23)n1`: the cytotoxicity at 10 µM was -7.12%.

As to `CCOCc1nc2c(c(N3CCN4CCCC4C3)n1)CCNCC2` (stereo not drawn), the cytotoxicity at 10 µM came to 0.394%.

`CCc1ccc(CN2CCN(c3ccc(C(N)=O)cn3)CC2)nc1`: the cytotoxicity at 10 µM worked out at 4.95%.

For `Cc1nc(N)nc(C)c1CC(=O)N1CCCCC1c1cccc(F)c1` (stereo not drawn), the cytotoxicity at 10 µM is -2.06%.

Consider `C=C(C)COc1ccccc1CN1CCC(NC(C)=O)CC1`, for which the cytotoxicity at 10 µM is 11.9%.

Consider `OC1(CN2CCCC2)COCCN(c2ncnc3[nH]ccc23)C1` (stereo not drawn), for which the cytotoxicity at 10 µM came to 10.7%.

`CCN(Cc1cc(Cl)ccc1OC)Cc1ncnn1CC`: the cytotoxicity at 10 µM came to 3.9%.

As for `O=C(COc1cccnc1)N1CCOC(C(F)(F)F)C1` (stereo not drawn), the cytotoxicity at 10 µM was -11.5%.

As to `O=C(NCCNc1cc(N2CCCC2)ncn1)c1cnccn1`, the cytotoxicity at 10 µM was -46.3%.

As to `CN(CCSc1ccccc1)C(=O)C(c1cccnc1)N1CCOCC1` (stereo not drawn), the cytotoxicity at 10 µM turned out to be 4.94%.

As to `Cc1cc(-c2ccc(C(=O)O)cc2)nc(C2CCCN(C(C)C)C2)n1` (stereo not drawn), the cytotoxicity at 10 µM stood at 5.61%.

On to `CC(C)(C)CC(=O)NS(=O)(=O)c1ccc(C#N)cc1C(F)(F)F`, for which the cytotoxicity at 10 µM is -12.3%.

Regarding `Cc1nnc(C(C)N2CCCN(Cc3ccc(F)cc3)CC2)o1` (stereo not drawn), the cytotoxicity at 10 µM was -4.92%.

Consider `Cc1cnn(C2CCCN(C(=O)CCNS(C)(=O)=O)C2)c1` (stereo not drawn), for which the cytotoxicity at 10 µM is -28.6%.

With `Cc1nn(CCO)c(C)c1CNCc1cccnc1N(C)C`, the cytotoxicity at 10 µM was -9.89%.

Regarding `COc1ccc(CNCc2c(C(C)C)nn(C)c2N(C)C)cn1`, the cytotoxicity at 10 µM is -3.92%.

For the compound `O=C(c1ccccc1)N1CCN(CC(O)c2ccc(F)cc2)CC1` (stereo not drawn), the cytotoxicity at 10 µM was -8.24%.

For the compound `CCN1CCN(C(=O)c2cnc3c(cnn3C3CCCC3)c2)CC1`, the cytotoxicity at 10 µM is -14.1%.

For the compound `Cn1ccc2c(C(=O)N3CCCC3c3noc(C4CC4)n3)cccc21` (stereo not drawn), the cytotoxicity at 10 µM is -7.82%.

As for `N#Cc1ccccc1N1CCCN(C(=O)CCc2ccsc2)CC1`, the cytotoxicity at 10 µM is -8.25%.

Consider `Cc1ncc2c(n1)CN(CCCOc1ccc(C#N)cc1)CC2`, for which the cytotoxicity at 10 µM was -3.9%.

Turning to `CCc1nc(CN2CCCN(C(=O)CCCOC)CC2)cs1`, the cytotoxicity at 10 µM was -14.4%.

For `Cc1cccc2nc(CN3CCCC3Cn3cccn3)cn12` (stereo not drawn), the cytotoxicity at 10 µM is 0.893%.

In the case of `CCc1ncc2c(n1)CN(CC(=O)Nc1cccnc1)CC2`, the cytotoxicity at 10 µM was -1.1%.

For the compound `O=C(CN1CCCC(Cn2cncn2)C1)NCc1ccccc1F` (stereo not drawn), the cytotoxicity at 10 µM was -4.65%.

Take `Cc1cccc(-c2noc(CN3CCCC3Cn3cncn3)n2)c1` (stereo not drawn): the cytotoxicity at 10 µM amounted to 0.983%.

As to `Cc1cnn(CC2CN(CC(=O)NCc3ccc(C)s3)CCO2)c1` (stereo not drawn), the cytotoxicity at 10 µM was found to be 0.742%.

Turning to `CN(Cc1nnc2n1CCC2)C(=O)Cc1ccc2c(c1)CCC2`, the cytotoxicity at 10 µM is -15.5%.

As for `O=C(NCC1CCOC1)c1csc(-c2cccc(Cl)c2)n1` (stereo not drawn), the cytotoxicity at 10 µM is -7.41%.

As to `CCN(CC)Cc1ccc(C(=O)N2CCCCC2Cn2cccn2)o1` (stereo not drawn), the cytotoxicity at 10 µM is -7.89%.

`Cc1nc(C)n(C2CCCN(C(=O)c3ccc4c(c3)COC4)C2)n1` (stereo not drawn): the cytotoxicity at 10 µM was -9.12%.

For the compound `CC(=O)N(Cc1noc(C2CC2)n1)C1CCN(Cc2nccn2C)C1` (stereo not drawn), the cytotoxicity at 10 µM is -5.65%.

Turning to `Cc1cc(CNc2cc(Cl)ccc2Cl)no1`, the cytotoxicity at 10 µM is 18.9%.

`O=C(c1ccc(NC2CC2)nc1)N1CCCC(n2cccn2)C1` (stereo not drawn): the cytotoxicity at 10 µM is -12.2%.

`CN(C)C(=O)N1CCN(Cc2noc(Cc3ccccc3)n2)CC1`: the cytotoxicity at 10 µM was -8.8%.

For the compound `CCn1cc(NC(=O)C2CCN(Cc3ccccc3C#N)CC2)cn1`, the cytotoxicity at 10 µM is 1.13%.

Consider `O=C(NCCNc1cnccn1)N1CCCC1`, for which the cytotoxicity at 10 µM was found to be 3.92%.

Consider `c1ccc(CN2CCN(Cc3cscn3)CC2)cc1`, for which the cytotoxicity at 10 µM is -2.69%.

For the compound `CN1CC(=O)N(c2ccsc2)CC12CCN(C(=O)c1cccn1C)C2` (stereo not drawn), the cytotoxicity at 10 µM is -75.7%.

For `CN1CCOCC2(CCCN(C(=O)Cc3ccncc3)C2)C1` (stereo not drawn), the cytotoxicity at 10 µM was -84.6%.

Turning to `Cc1nc(CN2CCc3cc(C(=O)O)c(N(C)C)nc3CC2)cs1`, the cytotoxicity at 10 µM was 3.42%.

On to `CNC(=O)CN1CC[C@H]2CN(C(=O)c3ccccc3F)C[C@H]2C1`, for which the cytotoxicity at 10 µM was -1.34%.

In the case of `CN(C)C(=O)CN1CCC2(COCc3cnc(N4CCOCC4)nc32)C1` (stereo not drawn), the cytotoxicity at 10 µM is -70.5%.

On to `Cc1nc(CN2C[C@@H]3CN(C(=O)[C@H]4CCCO4)C[C@@H]3C2=O)cs1`, for which the cytotoxicity at 10 µM was -81.5%.

`CS(=O)(=O)NC1CC2(CCN(CC3CC3)CC2)Oc2ccccc21` (stereo not drawn): the cytotoxicity at 10 µM was -5.34%.

`C=c1ncsc1=C1NN=C(C2CCCN2C(=O)Cn2cccn2)O1` (stereo not drawn): the cytotoxicity at 10 µM is 4%.

As to `Cc1nnc(SCC(=O)N2C[C@@H]3CC[C@H]2CN(c2ncccn2)C3)[nH]1`, the cytotoxicity at 10 µM amounted to 2.24%.
